Compound activity (PubChem)
C2C12 statin: suppressors of simvastatin-induced myotoxicity in C2C12 myotubes; rescue of ATP level, % at 7.49 µM; actives 0.78% (n = 330,000); ATP luminescence, 48 h; scaled: DMSO 0, geranylgeraniol control 100; AID 602340;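 active = mean ATP rescue above about 67%, or every replicate alone reaching that limit, limit read from the data, passing the limit was not always enough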;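 also: myotubes were challenged with 10 µM simvastatin during compound exposure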
FGF22 binding: FGF22 (human) thermal shift binding; actives 1.5% (n = 340,000); AID 651658; Q9HCT0; recombinant FGF22 thermal shift, SYPRO orange fluorescence; percent of sucrose octasulfate shift, DMSO zero; activity (Tm shift, normalised), % at 9.99 µM;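 active = mean Tm shift, scaled 0 neutral to 100 positive control, at about 1.3% or above, every replicate too, limit read from the data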
Target sequence (Q9HCT0 whole entry, looked up): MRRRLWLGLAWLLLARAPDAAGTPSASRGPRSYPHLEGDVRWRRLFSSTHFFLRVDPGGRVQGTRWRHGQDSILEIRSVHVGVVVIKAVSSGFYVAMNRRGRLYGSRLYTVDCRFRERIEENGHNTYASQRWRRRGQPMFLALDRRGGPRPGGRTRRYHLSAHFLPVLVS
E-sel inducer: E-selectin induction on HUVECs | HUVEC E-selectin immunofluorescence imaging; normalized: neutral wells 0, TNF-alpha wells 100 | P16581 | actives 0.37% (n = 260,000) | activation, % at 7.58 µM | AID 686992;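 active = mean E-selectin-positive cell signal at least 10% of the positive control, reached in at least 60% of replicates, without over 20% cell loss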
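Test system: HUVEC; input: 3,000 HUVEC/well; measured by: immunofluorescence imaging; read-out: % PE-positive cells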
SIRT5 block: sirtuin-5 (human) deacylase inhibition | Q9NXA8 | Purified SirT5, succinyl-peptide AMC, trypsin-coupled fluorescence | inhibition, % at 15 µM | actives 1.1% (n = 330,000); in the data active = inhibition above about 15%
Target sequence (Q9NXA8 whole entry, looked up): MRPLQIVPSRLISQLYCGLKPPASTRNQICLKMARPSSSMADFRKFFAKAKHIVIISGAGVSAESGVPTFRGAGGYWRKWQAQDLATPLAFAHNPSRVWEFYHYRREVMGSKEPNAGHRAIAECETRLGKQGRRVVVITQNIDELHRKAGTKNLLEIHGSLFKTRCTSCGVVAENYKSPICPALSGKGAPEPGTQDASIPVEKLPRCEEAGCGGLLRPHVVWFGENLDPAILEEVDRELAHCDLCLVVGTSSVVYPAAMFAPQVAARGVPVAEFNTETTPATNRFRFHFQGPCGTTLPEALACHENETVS
Ecoli rRNA inh: inhibits bacterial ribosomal RNA function over humanized ribosomes; E. coli WT GFP vs humanized-ribosome RFP mutants, fluorescence, 24 h; hits give low values; DMSO median 0, no signal -100; GFP signal change (wild-type ribosome), % (no concentration beside the values); actives 1.6% (n = 350,000); AID 720706;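 active = significant combined selectivity score with lowered wild-type GFP, culture density cut under 30%, mutant RFP and density less affected; inactive = any of these conditions unmet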
FN deposition inh: fibronectin deposition inhibition; actives 0.086% (n = 350,000); inhibition, % at 12.6 µM; AID 743247; AH1F fibroblasts, Alexa488-fibronectin deposition fluorescence, overnight;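 active = mean inhibition across replicates of 30% or more, regardless of how many single replicates reach that level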
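material = AH1F fibroblast monolayer depositing Alexa488-labelled fibronectin into matrix | amount = 10000 AH1F cells/well | buffer or medium = DMEM plus 2% serum, read in PBS | incubation = 1 h cell adhesion before compound, then overnight fibronectin incubation | detection = fluorescence at 485 nm excitation, 525 nm emission | evaluation = percent inhibition as loss of matrix-bound fibronectin fluorescence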
Hits are given with their value; . = inactive; / = no result shown. Only some compounds are listed: those with a hit (about 4% of all), similar ones and a draw of the others.

SMILES	C2C12 statin	FGF22 binding	E-sel inducer	SIRT5 block	Ecoli rRNA inh	FN deposition inh
CNS(=O)(=O)c1ccc(NC(=S)Nc2ccc3c(c2)OCO3)cc1	/	43.5	.	.	.	.
N#C/C(=C\c1ccc(O)cc1)c1nc2ccccc2o1	/	.	.	.	-35	.
O=C(CSc1nc2ccccc2c(=O)n1CC1CCCO1)Nc1ccccc1 (configuration not stated)	.	.	/	.	.	.
CN1c2ccccc2-c2nc3ccccc3n2C1c1ccncc1 (configuration not stated)	/	/	/	.	-23.1	.
CCC(=O)N1[C@H](C(=O)NC2CCC2)[C@@H](CO)[C@@H]2Cn3c(ccc(C4=CCCC4)c3=O)[C@@H]21	.	.	.	.	.	.
COc1ccccc1-c1ccc(SCC(=O)NCCc2ccccc2)nn1	/	.	.	.	-31.9	.
Nc1nnnn1/N=C/c1ccccn1	83.4	.	/	.	.	/
O=C(C[C@H]1C[C@H]2c3cc(NC(=O)NC4CCCC4)ccc3O[C@H]2[C@@H](CO)O1)NCc1ccccc1F	/	/	/	/	.	.
Cc1nnc(-c2ccc(N3CCOCC3)c([N+](=O)[O-])c2)o1	.	/	/	/	/	/
CC(=O)Nc1ccc(C(=O)Nc2cccc(S(=O)(=O)N(C)c3ccccc3)c2)cc1	.	.	.	.	.	.
O=C(c1cccc(F)c1)N1CC[C@@H]2[C@H]1c1cc(C#Cc3ccc(F)cc3)ccc1N[C@@H]2CO	.	.	.	.	.	.
CCOC(=O)C1CCN(S(=O)(=O)Cc2ccccc2)CC1	/	.	/	.	.	/
COc1ccc(OCCCC(=O)Nc2cc([N+](=O)[O-])ccc2C)cc1	73	/	/	/	/	/
CC(=O)Nc1ccc(NC(=O)c2c(C)nc3ccccn23)cc1	.	/	/	/	/	/
Cc1nn(Cc2ccccc2Cl)c2sc(C(=O)NCc3ccc4c(c3)OCO4)cc12	125.5	/	/	/	/	/
CC=Cc1ccc2n(c1=O)C[C@H]1[C@H](CO)[C@@H](C(=O)NCCC)[C@@H]2N1CC1CCCC1 (mixture of isomers)	.	.	.	.	.	/
CC(CNCCCn1cnc2c(OCc3ccccc3)ncnc21)c1ccccc1 (configuration not stated)	.	.	.	.	-17.1	.
OCC1CCCN(C2CCN(Cc3nc(Cc4cccc(C(F)(F)F)c4)no3)CC2)C1 (configuration not stated)	.	43	.	.	.	.
CCOC(=O)N1CCN(C(=O)c2oc3ccc(S(=O)(=O)N4CCCCCC4)cc3c2C)CC1	.	/	/	/	/	.
CC1CC(c2ccccc2)n2nc(N3C(=O)c4ccccc4C3=O)nc2N1 (configuration not stated)	100.8	/	/	/	/	/
COc1cccc(CNC(=O)c2cccnc2Sc2ccc(C)cc2C)c1	.	.	/	.	-31	.
O=C(NNS(=O)(=O)c1ccc(Br)cc1)c1sccc1-n1cccc1	/	44	.	.	.	.
N#C/C(=C\c1cccnc1)C(=O)Nc1ccccc1	/	/	/	/	/	.
CCC(=O)Nc1ccc2c(c1)OC[C@@H](C)N(Cc1ccccc1F)C[C@H](C)[C@@H](OC)CN(C)C2=O	.	.	.	.	.	.
COc1ccc(CCn2ccc(O)c(Cc3ccc(Cl)cc3)c2=O)cc1OC	.	.	.	.	-29	.
SMILES	C2C12 statin	FGF22 binding	E-sel inducer	SIRT5 block	Ecoli rRNA inh	FN deposition inh
CC(C)CN(C[C@H]1N[C@H](CO)[C@@H]1c1ccccc1)C(=O)C1CCCC1	/	/	.	.	.	.
C[C@@H]1CCCCO[C@H](CN(C)S(=O)(=O)c2ccc(Cl)cc2)[C@H](C)CN([C@@H](C)CO)C(=O)c2cc(N(C)C)ccc2O1	.	.	.	20.6	.	/
O=c1cc(Cc2ccc([N+](=O)[O-])cc2)[nH]c(=O)[nH]1	/	.	.	.	.	.
Cc1ccc(-c2ccc([C@@H]3[C@H]4CN(S(=O)(=O)c5cccc(C)c5)CCCCN4[C@H]3CO)cc2)cc1	/	.	/	18	/	/
COc1ccccc1-c1ccc2c(c1)O[C@H](CN(C)S(=O)(=O)c1ccc(F)cc1)[C@@H](C)CN([C@@H](C)CO)S2(=O)=O	.	.	.	23.5	.	/
COc1ccc(C2CC(c3c(O)cc(C)oc3=O)=NCCS2)c(OC)c1 (configuration not stated)	116.7	/	/	/	/	.
C[C@@H]1CN([C@@H](C)CO)C(=O)c2cc(NC(=O)CCCN(C)C)ccc2O[C@H]1CN(C)Cc1ccc(C(=O)O)cc1	.	.	.	.	.	/
O=C(c1ccco1)N1CCN(Cc2cc(=O)c(OCc3ccccc3)co2)CC1	.	.	/	.	.	.
CNC[C@H]1OCCCC[C@@H](C)Oc2ccc(NC(=O)NC3CCCCC3)cc2C(=O)N([C@@H](C)CO)C[C@H]1C	.	/	.	/	.	/
Cc1ccc(-c2ccc([C@@H]3[C@@H](CO)N4CCCCN(S(=O)(=O)c5cccc(C)c5)C[C@H]34)cc2)cc1	/	.	/	23	/	/
CC(=O)Nc1c(O)nc(SCc2ccccc2C#N)[nH]c1=O	/	.	.	.	.	.
COc1ccc(CN(C)C[C@H]2Oc3c(NC(=O)NC(C)C)cccc3C(=O)N([C@@H](C)CO)C[C@H]2C)cc1	.	.	.	.	.	.
N#C[C@@H]1[C@H](c2ccccc2C2=CCCC2)[C@@H](CO)N1C(=O)C1CCOCC1	/	.	.	.	.	.
c1ccc(CCNc2ncnc3c2cnn3-c2ccccc2)cc1	.	/	/	/	-52.9	/
O=C(Nc1cc(Br)c(O)c(Br)c1)c1cccc(NC(=O)c2ccco2)c1	.	.	.	.	.	.
COc1ccccc1C(=O)NCC1(c2ccccc2)CCCC1	/	43	.	.	.	.
CC1=NN(c2ccc(C(=O)O)cc2)C(=O)/C1=C\c1ccc(OC(=O)c2cccs2)cc1	/	43.1	.	.	.	.
COc1ccc(N2CCN(C(=O)c3ccc4c(c3)CCN4S(=O)(=O)c3ccccc3)CC2)cc1	134	.	.	.	.	.
CC1CCN(Cc2cc(=O)oc3ccc4ccccc4c23)CC1	/	.	.	.	-22.6	.
